Assay results published in paper PMC3673543 (Biochemistry, 2012).

How the values were obtained:
[1] = tested on: HIV TAR RNA; experiment: UV thermal denaturation of HIV TAR RNA with ligand; assay type: binding, HIV-1; settings: 100 mM KCl; for ΔTm (at rdr = 1): pH 6.8, TAR RNA 1 μM/strand; for Tm: ligand/HIV TAR RNA complex, rdr = 1, 10 mM SC, 0.5 mM EDTA, pH 6.8, TAR RNA 1 μM/strand
[2] = target: HIV TAR RNA; experiment: Ethidium bromide displacement; assay type: binding, HIV-1; settings: read-out: IC50 (ethidium bromide displacement); 100 mM KCl, 10 mM SC, 0.5 mM EDTA, pH 6.8; HIV TAR RNA 50 nM/strand
Procedure, shortened: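 Ethidium bromide at 1.25 μM is excited at 545 nm, and emission is scanned from 560 to 607 nm before and after adding TAR RNA. Under these conditions, less than 20% of the ethidium bromide is bound. Fluorescence displacement titration with test compound follows in the same buffer.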

[3] = target: HIV TAR RNA; experiment: Ethidium bromide displacement titration with Scatchard analysis; assay type: binding, HIV-1; settings: 100 mM KCl, 10 mM SC, 0.5 mM EDTA, pH 6.8; TAR RNA 200 nM/strand; EtBr 5 μM
Procedure, shortened: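 Fluorescent intercalator displacement: test compound titrated into ethidium bromide (5 μM) plus HIV TAR RNA (200 nM/strand) in 10 mM SC, 0.5 mM EDTA, pH 6.8 with 100 mM KCl. Salt series run at 50, 100 and 150 mM KCl. Excitation 545 nm, emission 560–607 nm. Scatchard plot slope gives the association constant K. For the salt series, log K was plotted against log [KCl] and fitted linearly.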

[4] = tested on: HIV; experiment: Protection from HIV-induced cytopathic effect; assay type: cell-based; settings: for Maximum protection from HIV cytopathic effects: neutral red dye
Procedure, shortened: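 MT-2 cells, a line highly susceptible to HIV and fully lysed by it, were used in triplicate wells. Finter's neutral red, a vital dye, served as read-out of inhibition of HIV-induced cytopathic effect, with water as control. Maximum percent protection was recorded together with the compound concentration at which it was reached.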

[5] = tested on: MT-2 cells; experiment: Toxicity against MT-2 cells; assay type: cell-based; settings: concentration where no more than 5% cell death
[6] = tested on: tetraloop TAR RNA Mutant; experiment: FID titration with Scatchard analysis on mutant TAR; assay type: binding, HIV-1; settings: mutant tetraloop TAR 200 nM/strand; 100 mM KCl, pH 6.8; EtBr 5 μM
Procedure, shortened: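 Tetraloop TAR RNA–ethidium bromide complex in 100 mM KCl, 10 mM SC, 0.5 mM EDTA, pH 6.8, titrated with increasing test compound. The fall in fluorescence at 610 nm was followed. Normalized intensity was plotted against compound concentration, then transformed by Scatchard analysis to derive the binding constant.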

[7] = tested on: HIVNL4-3; experiment: Reverse transcriptase release into culture supernatant of MT-2 cells; assay type: cell-based, HIV
Procedure, shortened: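 MT-2 cells (500,000/well) were preincubated 1 h at 37 °C with test compound at a non-toxic concentration (≤5% cell death), then infected with H9-grown HIV NL4-3 (100,000 cpm RT activity per well, MOI <1). Virus control was infected cells plus water. Supernatants from days 2, 4 and 6 were PEG-precipitated and lysed. RT was measured as 3H-dTTP incorporation (poly rA-oligo dT, 1 h, 37 °C), as cpm/ml. Three separate experiments, each in triplicate.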

[8] = tested on: TAR; settings: aminoglycosides targeted towards TAR binding; cited from earlier work
[9] = target: T1, Tat49-57 peptide, fluorescein/TAMRA FRET probe (HIV-1, UniProt P04608 49-57, not fully specified); experiment: fluorescence intensity
T1 chain: RKKRRQRRR

| Molecule | ΔTm (at rdr = 1) [1] | Tm [1] | IC50 [2] | K (binding constant from Scatchard analysis of FID) [3] | concentration at which maximum protection was achieved ([4]; MT-2 cells, HIV cytopathic effect) | Maximum protection from HIV cytopathic effects ([4]; MT-2 cells) | 5% Toxicity (CT5) [5] | Ka (Scatchard analysis of FID titration) [6] | protection / suppression of RT release ([7]; day 2 post inoculation, vs virus control) | protection / suppression of RT release ([7]; day 4, vs virus control) | protection / suppression of RT release ([7]; day 6, vs virus control) | anti-HIV activity in the 96-well plate screening assay ([4]; HIV-induced cytopathic effect) | ΔTm (at rdr = 1) ([1]; listed as neomycin) | inhibitory effect [8] | apparent K (half saturation) [9] |
| --- | --- | --- | --- | --- | --- | --- | --- | --- | --- | --- | --- | --- | --- | --- | --- |
| NC[C@@H]1O[C@H](O[C@H]2[C@@H](O)[C@H](O[C@@H]3[C@@H](O)[C@H](N)C[C@H](N)[C@H]3O[C@H]3O[C@H](CN)[C@@H](O)[C@H](O)[C@H]3N)O[C@@H]2Cn2cc(COCc3cn(C[C@H]4O[C@@H](O[C@@H]5[C@@H](O)[C@H](N)C[C@H](N)[C@H]5O[C@H]5O[C@H](CN)[C@@H](O)[C@H](O)[C@H]5N)[C@H](O)[C@@H]4O[C@H]4O[C@@H](CN)[C@@H](O)[C@H](O)[C@H]4N)nn3)nn2)[C@H](N)[C@@H](O)[C@@H]1O [DPA51] | 10.2 °C | 79.1 °C | 56 nM | 1.17e+08 M⁻¹ |  |  |  |  |  |  |  |  |  |  |  |
| NC[C@@H]1O[C@H](O[C@H]2[C@@H](O)[C@H](O[C@@H]3[C@@H](O)[C@H](N)C[C@H](N)[C@H]3O[C@H]3O[C@H](CN)[C@@H](O)[C@H](O)[C@H]3N)O[C@@H]2Cn2cc(CCCCc3cn(C[C@H]4O[C@@H](O[C@@H]5[C@@H](O)[C@H](N)C[C@H](N)[C@H]5O[C@H]5O[C@H](CN)[C@@H](O)[C@H](O)[C@H]5N)[C@H](O)[C@@H]4O[C@H]4O[C@@H](CN)[C@@H](O)[C@H](O)[C@H]4N)nn3)nn2)[C@H](N)[C@@H](O)[C@@H]1O [DPA54] | 8.2 °C | 77.1 °C | 81 nM | 2.61e+07 M⁻¹ | 17 µM | 31% | 69 µM |  |  |  |  |  |  |  |  |
| NC[C@@H]1O[C@H](O[C@H]2[C@@H](O)[C@H](O[C@@H]3[C@@H](O)[C@H](N)C[C@H](N)[C@H]3O[C@H]3O[C@H](CN)[C@@H](O)[C@H](O)[C@H]3N)O[C@@H]2Cn2cc(-c3cccc(-c4cn(C[C@H]5O[C@@H](O[C@@H]6[C@@H](O)[C@H](N)C[C@H](N)[C@H]6O[C@H]6O[C@H](CN)[C@@H](O)[C@H](O)[C@H]6N)[C@H](O)[C@@H]5O[C@H]5O[C@@H](CN)[C@@H](O)[C@H](O)[C@H]5N)nn4)c3)nn2)[C@H](N)[C@@H](O)[C@@H]1O [DPA65] | 9.3 °C | 78.2 °C | 36 nM | 1.39e+08 M⁻¹ |  |  |  | ~ 10^7 M^−1 | 40-67% | 68-73% | 24-27% | inactive to weakly active |  |  |  |
| NC[C@@H]1O[C@H](O[C@H]2[C@@H](O)[C@H](O[C@@H]3[C@@H](O)[C@H](N)C[C@H](N)[C@H]3O[C@H]3O[C@H](CN)[C@@H](O)[C@H](O)[C@H]3N)O[C@@H]2CO)[C@H](N)[C@@H](O)[C@@H]1O [Neomycin, Neomycin B tri-sulfate, reference compound] | 0.2 °C | 69.1 °C | 417 nM |  |  | 9% |  |  |  |  |  |  | no thermal stabilization | less than 1 μM |  |
| GGCAGAUCUGAGCCUGGGAGCUCUCUGCC (structured_RNA) [HIV-1 TAR RNA] |  |  |  |  |  |  |  |  |  |  |  |  |  |  | 86 ± 9 nM |
